Results taken from paper PMC7228743 (Science Advances, 2020).

How the values were obtained:
Serum stability assay = type: in vitro ADME; details: 25% (v/v) pooled human serum, 37°C, 24 hours; RP-HPLC peak area at 215 nm
How it was run: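 Peptides dissolved in H2O/MeCN (70:30 v/v), diluted into 25% (v/v) aqueous pooled serum from human male AB plasma, and held at 37°C for 24 hours. Samples were quenched with an equal volume of MeCN on ice for 20 min, then centrifuged at 4°C for 15 min. Supernatant was diluted in H2O (0.1% TFA) to 0.1 mg/ml and run on RP-HPLC. Intact peptide was taken from the elution peak area at 215 nm.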

hGLP-1R = hGLP-1R (Homo sapiens, UniProt P43220); assay: In vitro GLP-1R activation assay; type: cell-based; details: ratio of cAMP EC50 values, 39.79 nM versus […]
hGLP-1R, sequence (P43220 24-463): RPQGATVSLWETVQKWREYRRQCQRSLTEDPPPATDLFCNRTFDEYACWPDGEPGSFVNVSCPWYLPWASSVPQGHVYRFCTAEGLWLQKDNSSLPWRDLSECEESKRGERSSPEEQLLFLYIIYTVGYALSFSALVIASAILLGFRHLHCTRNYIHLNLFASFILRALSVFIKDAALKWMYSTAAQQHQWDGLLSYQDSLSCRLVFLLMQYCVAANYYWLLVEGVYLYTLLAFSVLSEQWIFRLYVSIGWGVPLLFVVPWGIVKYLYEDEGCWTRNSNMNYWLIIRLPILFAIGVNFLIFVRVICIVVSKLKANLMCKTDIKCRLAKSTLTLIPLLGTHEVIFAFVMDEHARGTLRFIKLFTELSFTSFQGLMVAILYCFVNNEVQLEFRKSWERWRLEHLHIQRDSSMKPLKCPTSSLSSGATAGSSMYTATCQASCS

Row | SMILES | Stability in the presence of serum (in words) (Serum stability assay) | Potency of 3 relative to capped GLP-1 2 (fold lower) (hGLP-1R)
1 | CC[C@H](C)[C@@H](CN(CC(=O)N[C@@H](Cc1c[nH]c2ccccc12)CN(CC(=O)N[C@H](CN(CC(=O)NCCN(CC(N)=O)S(=O)(=O)CCN)S(=O)(=O)CCN)C(C)C)S(=O)(=O)CC(C)C)S(C)(=O)=O)NC(=O)CN(C[C@H](CCC(=O)O)NC(=O)CN(C[C@H](C)NC(=O)CN(C[C@H](CCCCN)NC(=O)CN(C[C@H](CCC(=O)O)NC(=O)CN(C[C@H](Cc1ccc(O)cc1)NC(=O)CN(C[C@H](CO)NC(=O)CN(C[C@H](CC(=O)O)NC(=O)CN(C[C@@H](NC(=O)CN(C[C@@H](NC(=O)CN(C[C@H](CCC(=O)O)NC(=O)CN(C[C@H](Cc1ccccc1)NC(C)=O)S(C)(=O)=O)S(C)(=O)=O)[C@@H](C)O)S(=O)(=O)Cc1ccccc1)[C@@H](C)O)S(C)(=O)=O)S(=O)(=O)CC(C)C)S(C)(=O)=O)S(=O)(=O)CC(C)C)S(C)(=O)=O)S(C)(=O)=O)S(=O)(=O)CCN)S(=O)(=O)Cc1ccccc1 [compound 3] | remarkable stability | ~ 10 fold
2 | CC[C@H](C)[C@@H](CN(CC(=O)N[C@@H](Cc1c[nH]c2ccccc12)CN(CC(=O)N[C@H](CN(CC(=O)NCCN(CC(N)=O)S(=O)(=O)CCN)S(=O)(=O)CCN)C(C)C)S(=O)(=O)CC(C)C)S(C)(=O)=O)NC(=O)CN(C[C@H](CCC(=O)O)NC(=O)CN(C[C@H](C)NC(=O)CN(C[C@H](CCCCN)NC(=O)CN(C[C@H](CCC(=O)O)NC(=O)CN(C[C@H](Cc1ccc(O)cc1)NC(=O)CN(C[C@H](CO)NC(=O)CN(C[C@H](CC(=O)O)NC(=O)CN(C[C@@H](NC(=O)CN(C[C@@H](NC(=O)CN(C[C@H](CCC(=O)O)NC(=O)CN(C[C@H](Cc1ccccc1)NC(C)=O)S(C)(=O)=O)S(C)(=O)=O)[C@@H](C)O)S(=O)(=O)Cc1ccccc1)[C@@H](C)O)S(C)(=O)=O)S(=O)(=O)CC(C)C)S(=O)(=O)c1ccc(OC)cc1)S(=O)(=O)CC(C)C)S(C)(=O)=O)S(C)(=O)=O)S(=O)(=O)CCN)S(=O)(=O)Cc1ccccc1 [compound 5] | remarkable stability | –
